According to ChEMBL document CHEMBL4261585, “Synthesis of 1,2,3-triazole linked 4(3H)-Quinazolinones as potent antibacterial agents against multidrug-resistant Staphylococcus aureus” (Eur J Med Chem, 2018):
Converted amounts (≈) assume the structure as drawn. Where a SMILES comes first, the peptide text is derived from it. Bridges are numbered along the chain shown (N, C = ends). [ ]: non-standard residue; d: D form. Dab = NCC[C@H](N)C(=O)O

How the values were obtained:
Format in all cases: functional
[1] = system: Mycobacterium tuberculosis; assay: Antimycobacterial activity against Mycobacterium tuberculosis H37Rv ATCC 27294 after 7 days by pesto blue-dye based broth microdilution assay; conditions: H37Rv ATCC 27294, 168 h
Procedure, shortened: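 Broth microdilution in Middlebrook 7H9 with 10% ADC-Tween-80 (0.2% glycerol, 0.05% Tween-80). Compound is added from 10 mg/mL DMSO stocks as two-fold dilutions, 64–0.5 mg/L. Plates are incubated 7 days at 37 °C and read with PrestoBlue resazurin dye. MIC is the lowest concentration inhibiting visible growth, three replicates in duplicate.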

[2] = system: Mycobacteroides abscessus; assay: Antimycobacterial activity against Mycobacterium abscessus by pesto blue-dye based broth microdilution assay
Acinetobacter baumannii = assay: Antibacterial activity against Acinetobacter baumannii BAA-1605 after 16 to 18 hrs by CLSI method
Procedure, shortened: (§1)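 Broth microdilution MIC per CLSI. A single colony from Mueller-Hinton agar is grown overnight in cation-supplemented Mueller-Hinton broth (37 °C, shaking, 18–24 h). Incubation is 37 °C for 16–18 h. MIC is the lowest concentration with no visible growth. Three independent runs, each in duplicate.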

Mycobacteroides chelonae = assay: Antimycobacterial activity against Mycobacterium chelonae by pesto blue-dye based broth microdilution assay
[3] = system: Mycolicibacterium fortuitum; assay: Antimycobacterial activity against Mycobacterium fortuitum by pesto blue-dye based broth microdilution assay
Escherichia coli = assay: Antibacterial activity against Escherichia coli ATCC 25922 after 16 to 18 hrs by CLSI method; procedure, shortened: as §1
Klebsiella pneumoniae = assay: Antibacterial activity against Klebsiella pneumoniae ATCC BAA-1705 after 16 to 18 hrs by CLSI method; procedure, shortened: as §1
Staphylococcus aureus = assay: Antibacterial activity against Staphylococcus aureus ATCC 29213 after 16 to 18 hrs by CLSI method; procedure, shortened: as §1
Pseudomonas aeruginosa = assay: Antibacterial activity against Pseudomonas aeruginosa ATCC 27853 after 16 to 18 hrs by CLSI method; procedure, shortened: as §1

SMILES	MIC [1] [µg/mL]	MIC [2] [µg/mL]	MIC (Acinetobacter baumannii) [µg/mL]	MIC (Mycobacteroides chelonae) [µg/mL]	MIC [3] [µg/mL]	MIC (Escherichia coli) [µg/mL]	MIC (Klebsiella pneumoniae) [µg/mL]	MIC (Staphylococcus aureus) [µg/mL]	MIC (Pseudomonas aeruginosa) [µg/mL]
Cc1cc(-n2cc(COc3cccc(-n4c(C)nc5ccccc5c4=O)c3)nn2)cc(C)c1C	> 64	> 64	> 64	> 64	> 64	> 64	> 64	> 64	> 64
Cc1nc2ccccc2c(=O)n1-c1cccc(OCc2cn(-c3cccc(O)c3)nn2)c1	> 64	> 64	> 64	> 64	> 64	> 64	> 64	> 64	> 64
COc1ccc(-n2cc(COc3cccc(-n4c(C)nc5ccccc5c4=O)c3)nn2)cc1	> 64	> 64	> 64	> 64	> 64	> 64	> 64	> 64	> 64
Cc1nc2ccccc2c(=O)n1-c1cccc(OCc2cn(-c3ccc(F)c(Cl)c3)nn2)c1	> 64	> 64	> 64	> 64	> 64	> 64	> 64	> 64	> 64
Cc1cccc2c(=O)n(-c3cccc(OCc4cn(-c5cccc(Cl)c5)nn4)c3)c(C)nc12	> 64	> 64	> 64	> 64	> 64	> 64	> 64	> 64	> 64
N#Cc1ccc(/C=C/c2nc3ccccc3c(=O)n2-c2cccc(OCc3cn(-c4cccc(C(=O)O)c4)nn3)c2)cc1	> 64	> 64	> 64	> 64	> 64	> 64	> 64	4 (≈ 7.06 µM)	> 64
Cc1nc2ccccc2c(=O)n1-c1cccc(OCc2cn(-c3ccc(C(=O)O)cc3)nn2)c1	> 64	> 64	> 64	> 64	> 64	> 64	> 64	> 64	> 64
CCC(C)(C)c1ccc(OCc2cn(-c3cccc(-n4c(C)nc5ccccc5c4=O)c3)nn2)cc1	> 64	> 64	> 64	> 64	> 64	> 64	> 64	> 64	> 64
Cc1nc2ccccc2c(=O)n1-c1cccc(OCc2cn(-c3ccc(Cl)cc3)nn2)c1	> 64	> 64	> 64	> 64	> 64	> 64	> 64	> 64	> 64
O=c1c2ccccc2nc(/C=C/c2ccc(Cl)cc2)n1-c1cccc(-n2cc(-c3ccccc3)nn2)c1	> 64	> 64	> 64	> 64	> 64	> 64	> 64	> 64	> 64
Cc1cc([N+](=O)[O-])ccc1-n1cc(COc2cccc(-n3c(C)nc4ccccc4c3=O)c2)nn1	32 (≈ 68.3 µM)	> 64	> 64	> 64	> 64	> 64	> 64	> 64	> 64
Cc1nc2ccccc2c(=O)n1-c1cccc(OCc2cn(-c3ccc(O)cc3)nn2)c1	64 (≈ 150 µM)	> 64	> 64	> 64	> 64	> 64	> 64	> 64	> 64
N#Cc1ccc(/C=C/c2nc3ccccc3c(=O)n2-c2cccc(-n3cc(-c4ccccc4)nn3)c2)cc1	> 64	> 64	> 64	> 64	> 64	> 64	> 64	> 64	> 64
Cc1cccc(-n2cc(COc3cccc(-n4c(C)nc5ccccc5c4=O)c3)nn2)c1	> 64	> 64	> 64	> 64	> 64	> 64	> 64	> 64	> 64
COc1cc(-n2cc(COc3cccc(-n4c(C)nc5ccccc5c4=O)c3)nn2)cc(OC)c1OC	> 64	> 64	> 64	> 64	> 64	> 64	> 64	> 64	> 64
Cc1nc2ccccc2c(=O)n1-c1cccc(OCc2cn(-c3cccc(C(=O)O)c3)nn2)c1	> 64	> 64	> 64	> 64	> 64	> 64	> 64	> 64	> 64
Cc1ccc(C)c(OCc2cn(-c3cccc(-n4c(C)nc5ccccc5c4=O)c3)nn2)c1	> 64	> 64	> 64	> 64	> 64	> 64	> 64	> 64	> 64
Cc1cccc2c(=O)n(-c3cccc(OCc4cn(-c5cccc(Cl)c5)nn4)c3)c(/C=C/c3ccc(C#N)cc3)nc12	> 64	> 64	> 64	> 64	> 64	> 64	> 64	> 64	> 64
Cc1ccc(-n2cc(COc3cccc(-n4c(C)nc5ccccc5c4=O)c3)nn2)cc1[N+](=O)[O-]	> 64	> 64	> 64	> 64	> 64	> 64	> 64	> 64	> 64
Cc1nc2ccccc2c(=O)n1-c1cccc(-n2cc(-c3ccccc3)nn2)c1	> 64	> 64	> 64	> 64	> 64	> 64	> 64	> 64	> 64
Cc1nc2ccccc2c(=O)n1-c1cccc(OCc2cn(-c3cccc(Cl)c3)nn2)c1	> 64	> 64	> 64	> 64	> 64	> 64	> 64	> 64	> 64
CCC(C)(C)c1ccc(OCc2cn(-c3cccc(-n4c(/C=C/c5ccc(C#N)cc5)nc5ccccc5c4=O)c3)nn2)cc1		> 64	> 64	> 64	> 64	> 64	> 64	> 64	> 64
NNC(=O)c1ccncc1 [ISONIAZID]	0.03 (≈ 0.219 µM)								
CC(C)C[C@@H]1NC(=O)[C@@H](Cc2ccccc2)NC(=O)[C@H](CCN)NC(=O)[C@@H](NC(=O)[C@H](CCN)NC(=O)[C@@H](N)[C@@H](C)O)CCNC(=O)[C@H]([C@@H](C)O)NC(=O)[C@H](CCN)NC(=O)[C@H](CCN)NC1=O [POLYMYXIN B NONAPEPTIDE] (H-T[Dab][Dab][Dab][dF]L[Dab][Dab]T; lactam 3-C)			> 128			> 128			
